# Screens as filed in PubChem BioAssay.
# This is a sample that favours compounds with a hit; in the whole collection about 1.3% have one here.
# S1P4 antagonist: human S1P4 receptor antagonism; O95977; S1P4-expressing cells, antagonist mode, reporter read-out; inhibition, % at 4.98 µM; actives 0.26% (n = 220,000); AID 1510; in the data active = inhibition above about 29%
# S1P4 agonist: activates the human S1P4 receptor. O95977. S1P4-expressing cell line, agonist reporter assay. activation, % at 4.98 µM. actives 0.35% (n = 220,000). AID 1509; in the data active = activation above about 11%
# Hsp70 activator: transcriptional activators of Hsp70. activation, % at 10 µM. actives 0.04% (n = 200,000). HeLa Hsp70 promoter luciferase reporter, luminescence; scaled: vehicle 0, proteasome-inhibitor control 100%. AID 1203;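 active = activation above the mean across all tested compounds plus 3 SD, cutoff set per campaign, cut at about 5.5% in these data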
# Dynein cargo inh: dynein cargo transport inhibition; 3617.4 mouse cells, GR-EGFP nuclear translocation imaging; test concentration mostly 20 µM; stimulated with dexamethasone, 1 µM; stronger effect = lower value; z-score, hits read low; actives 0.47% (n = 220,000);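 active = plate z-score of nuclear minus cytoplasmic receptor signal below a set negative limit, without overly bright fluorescence or cell loss, cut at about -3.5 in these data, passing the limit was not always enough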;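 note: z-score of nuclear minus cytoplasmic ring GR-EGFP intensity difference per well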
#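 Also added: dexamethasone, 1.0 µM final. Medium: tet-free, stripped-serum medium. Detection: fixed, Hoechst-stained cells imaged at 10x for EGFP. Read-out: nuclear-to-cytoplasmic GR-EGFP distribution per well. Times: induction 48 h, compound 1 h, agonist 30 min.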
# Mdm2 ligase inh: blocks human Mdm2 ubiquitin ligase activity. cell-based MDM2 ubiquitination luciferase reporter, 2 h; 0 = plate control, 100 = twice control, blank-subtracted. actives 0.11% (n = 210,000). Q00987. AID 1230. signal enhancement, % at 5 µM;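 active = signal enhancement of 30% or more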;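 note: luminescence tracks abundance of the self-degrading MDM2-luciferase fusion protein; higher signal means inhibition of MDM2 E3 ligase activity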
# Target sequence (Q00987 whole entry, looked up, the tested form may be a part): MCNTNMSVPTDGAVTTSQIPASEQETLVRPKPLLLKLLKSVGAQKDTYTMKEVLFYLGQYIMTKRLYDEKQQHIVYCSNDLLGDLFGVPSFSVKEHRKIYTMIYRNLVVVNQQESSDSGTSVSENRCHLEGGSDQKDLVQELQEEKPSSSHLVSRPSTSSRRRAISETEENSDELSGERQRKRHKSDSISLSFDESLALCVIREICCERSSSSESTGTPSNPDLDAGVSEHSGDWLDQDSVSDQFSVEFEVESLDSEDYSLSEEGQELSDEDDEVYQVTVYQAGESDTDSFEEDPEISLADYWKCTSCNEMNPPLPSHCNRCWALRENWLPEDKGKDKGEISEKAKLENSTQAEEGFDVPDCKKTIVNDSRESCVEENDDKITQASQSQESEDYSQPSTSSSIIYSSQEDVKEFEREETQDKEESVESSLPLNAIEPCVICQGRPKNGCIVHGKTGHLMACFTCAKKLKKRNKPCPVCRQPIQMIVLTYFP
#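 System: stable MDM2–luciferase fusion reporter cells / Input: 2000 cells seeded into each well / Schedule: 4 h settle plus 2 h compound, 37 °C / Compound: single-point 5 µM / Buffer or medium: cells held in DMEM / Benchmarks: control and blank well means / Evaluation: percent signal gain over controls, blank-subtracted / Measured by: luciferase luminescence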
# S1P3 antagonist: antagonists of human S1P3 receptor | CHO S1P3 NFAT-BLA reporter, FRET fluorescence, antagonist mode | inhibition, % at 4.98 µM | actives 0.27% (n = 170,000);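 active = inhibition above the plate cutoff, the mean inhibition of test wells on that plate plus 3 SD, cut at about 28% in these data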;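 note: cells challenged with S1P at its EC80 of 0.8 µM; blue over green emission ratio from cleaved BLA substrate after 4 h stimulation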
# Dynein confirm: dynein cargo transport inhibition, confirmation; 3617.4 GR-EGFP nuclear translocation imaging, dexamethasone-induced; actives 69% (n = 1,000); calls only at 20 µM; shares compounds with Dynein cargo inh;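 active = inhibition of receptor movement into the nucleus at or above a set limit in both runs, with normal cell brightness and cell count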;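 note: dexamethasone at 1 µM final in well for 30 min; nuclear minus cytoplasmic GR-EGFP mean intensity difference in channel 2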
# Hits are given with their value; n = inactive; u = inconclusive; x = no result shown; + = active, no number.
SMILES,S1P4 antagonist,S1P4 agonist,Hsp70 activator,Dynein cargo inh,Mdm2 ligase inh,S1P3 antagonist,Dynein confirm
O=S(=O)(CCSc1ccccn1)c1nc2ccccc2s1,n,n,n,-4,n,n,+
O=C(CSc1nc2ccccc2c(=O)n1CCCO)NCc1ccccc1,n,n,n,n,n,n,x
O=C(/C=C/c1ccc(N2CCCCC2)c([N+](=O)[O-])c1)c1ccc(O)cc1,n,n,n,-3.7,n,n,+
O=C(NCc1ccccn1)c1coc(=O)c(Br)c1,n,n,n,-4.12,n,x,n
CC1=NN(c2ccccc2)C(=O)/C1=C/C=C/c1ccccc1,n,n,n,-5.8,x,n,+
Cc1cc(NC(=O)C(=O)NCc2cccc(Cl)c2)no1,n,n,x,n,n,n,x
N/C(=N\OC(=O)COc1ccc(Cl)cc1Cl)c1ccncc1,n,n,n,n,n,n,x
COc1ccc(-c2csc3nc(-c4cccnc4)nc(Cl)c23)cc1OC,n,n,n,-4.4,n,n,+
CC(=O)C(Cl)C(=O)Nc1ccccc1 (stereo not given),n,n,n,-4.2,n,n,n
CCCCc1n[nH]c2c1/C(=N/OCC)CC(C)(C)C2,n,n,x,n,n,n,x
COc1ccc2c(c1OC)C(=O)OC2n1c(O)c(N=NC(C)=O)c2ccccc21 (stereo not given),n,n,x,n,n,n,x
O=[N+]([O-])c1ccc2ccn(C3OCC(O)C(O)C3O)c2c1 (stereo not given),n,n,n,n,n,n,x
CCOC(=O)c1[nH]c2ccccc2c1NC(=O)COC,n,n,n,n,n,n,x
COC(=O)c1ccc(C(=O)OC)c(-n2c(=O)c3ccccc3c3ccccc3c2=O)c1,n,n,n,-5.06,n,n,+
Cc1ccc(NCCC(=O)c2cccs2)cc1,n,n,n,n,n,n,x
CC(=O)Oc1ccc(OC(C)=O)c(SCCCCCCl)c1,n,n,n,-4.65,n,n,+
C=CCn1c(C)cc(C(=O)Cn2ncc(Cl)c(Cl)c2=O)c1C,n,n,n,-4.58,n,n,+
CC1=NN(c2ccccc2)C(=O)/C1=C\c1sccc1C,n,n,x,n,n,n,x
COC(=O)c1ccc(-n2c(C)cc(C(=O)COC(=O)CNS(=O)(=O)c3ccc(C)cc3)c2C)cc1,n,n,n,n,n,n,x
CSc1cccc(CN2CCCC(CO)(Cc3cccc(Cl)c3)C2)c1 (stereo not given),n,n,n,n,n,n,x
Cc1ccc(/C=C/C(=O)Nc2ccc(Oc3ccccc3)cc2)o1,n,n,n,-3.61,n,n,n
CN(C)CCNC(=O)CNC(=S)N(CCCN1CCOCC1)Cc1cccs1,n,n,n,n,n,n,x
COc1cc(/C=C(\C#N)C(=O)Nc2ccc3c(c2)OCCO3)ccc1O,n,n,x,n,x,n,x
CCC(C)(C)c1ccc(OCCCC[n+]2cccc(C)c2C)c(C(C)(C)CC)c1,n,n,x,-5.23,n,n,n
CC1(C)C/C(=N\O)C(C(O)c2cccc([N+](=O)[O-])c2)C(C)(C)N1 (stereo not given),n,n,x,n,n,n,x
SMILES,S1P4 antagonist,S1P4 agonist,Hsp70 activator,Dynein cargo inh,Mdm2 ligase inh,S1P3 antagonist,Dynein confirm
O=S(=O)(CCSc1nc2ccccc2o1)c1nc2ccccc2s1,n,n,n,-4.1,n,n,+
COc1ccc(NC(=O)c2oc3cc(C)c(C)cc3c2C)c(OC)c1,n,n,n,-4,x,n,n
O=C1N/C(=C/c2ccc(N3CCOCC3)o2)C(=O)N1c1cccc(Cl)c1,n,n,n,n,n,n,n
COc1cccc(F)c1C(C[N+](=O)[O-])c1c(N)n(C)c(=O)n(C)c1=O (stereo not given),n,n,x,-3.6,n,n,+
N#CC(C#N)=C1C=C2C=C(N3CCCCC3)CCC2CC1 (stereo not given),n,n,n,-7.3,n,n,+
CCCc1cc(=O)[nH]c(Nc2ccc(Cl)cc2)n1,n,n,n,n,n,n,x
Cc1c(NC(=O)Nc2ccc(Cl)cc2)c(=O)n(-c2ccccc2)n1C,n,n,n,n,n,n,x
COC(C/C=C/C(=O)COCc1ccccc1)OC,x,x,x,-5.71,n,x,+
COc1ccc(/C=C/C2=CC(C)(C)NC(=S)N2)cc1,n,n,n,n,n,n,x
CN1CCN(C2=C(Cl)C(=O)N(c3ccc(Cl)c(Cl)c3)C2=O)CC1,n,n,n,-4.58,n,x,u
COc1cc(NC(=O)CSc2cc(C)c3cc(C)cc(C)c3n2)c(C(=O)O)cc1OC,n,n,x,n,x,n,x
CC(C)(CCl)C(=O)Nc1ccnc(-c2ccncc2)n1,n,n,n,n,n,n,x
CC1(C)CC(=O)C2=C(C1)Oc1nc3ccccc3cc1C2C(C#N)C#N (stereo not given),n,n,n,-4.39,n,x,+
Cc1ccc(C2=NOC(=O)/C2=C\C=C\c2ccccc2)cc1,n,n,n,-5.6,n,n,+
Nc1cccc(-n2cccc2)c1,n,n,n,n,n,n,x
COc1ccc2nccnc2c1[N+](=O)[O-],n,n,x,n,n,n,x
COc1ccc(C2=NN(CN3C(=O)C(=O)c4ccccc43)C(c3cccc([N+](=O)[O-])c3)C2)cc1 (stereo not given),n,n,x,n,n,n,x
CCOC(=O)c1c(-c2ccc(C)o2)csc1NC(=O)CN1CCN(CC)CC1,n,n,n,n,n,n,x
O=C(O)c1c[nH]c2ccc(F)cc2c1=O,n,n,n,n,n,n,x
COc1ccc(C(=S)Nc2ccc(C)cc2)cc1,n,n,n,n,n,x,x
CCCCCCc1cc2cc(C(=O)NC)c(=N)oc2cc1O,n,n,n,-7.46,n,x,+
COc1ccccc1C(=O)/C=C/c1ccc(N2CCCCC2)c([N+](=O)[O-])c1,n,n,n,-5.4,n,n,+
O=C(CSc1ccccn1)Nc1nc2ccccc2s1,n,n,n,n,n,n,x
CC(C)NS(=O)(=O)c1ccc(Oc2ncc(C(F)(F)F)cc2Cl)cc1,n,n,n,n,n,x,x
